For data set [1], the system named is Plasma. Kind of data set: Stability in CD1 mouse plasma at 10 mM in presence of serine protease inhibitor PMSF after 0.5 to 2 hrs by UPLC-MS/MS method. It is filed as ADME, cell-free. The settings on record: 10000 µM.
A further data set has as its system Liver microsome. Kind of data set: Intrinsic clearance in human liver microsomes. It is filed as ADME. On the technique in general: Microsomes from liver hold many membrane-bound enzymes, among them those of drug oxidation.
Data set [2] concerns the target T1, Subtilisin-like protease 1 (Plasmodium falciparum, UniProt O61142).
T1 sequence (O61142 whole entry): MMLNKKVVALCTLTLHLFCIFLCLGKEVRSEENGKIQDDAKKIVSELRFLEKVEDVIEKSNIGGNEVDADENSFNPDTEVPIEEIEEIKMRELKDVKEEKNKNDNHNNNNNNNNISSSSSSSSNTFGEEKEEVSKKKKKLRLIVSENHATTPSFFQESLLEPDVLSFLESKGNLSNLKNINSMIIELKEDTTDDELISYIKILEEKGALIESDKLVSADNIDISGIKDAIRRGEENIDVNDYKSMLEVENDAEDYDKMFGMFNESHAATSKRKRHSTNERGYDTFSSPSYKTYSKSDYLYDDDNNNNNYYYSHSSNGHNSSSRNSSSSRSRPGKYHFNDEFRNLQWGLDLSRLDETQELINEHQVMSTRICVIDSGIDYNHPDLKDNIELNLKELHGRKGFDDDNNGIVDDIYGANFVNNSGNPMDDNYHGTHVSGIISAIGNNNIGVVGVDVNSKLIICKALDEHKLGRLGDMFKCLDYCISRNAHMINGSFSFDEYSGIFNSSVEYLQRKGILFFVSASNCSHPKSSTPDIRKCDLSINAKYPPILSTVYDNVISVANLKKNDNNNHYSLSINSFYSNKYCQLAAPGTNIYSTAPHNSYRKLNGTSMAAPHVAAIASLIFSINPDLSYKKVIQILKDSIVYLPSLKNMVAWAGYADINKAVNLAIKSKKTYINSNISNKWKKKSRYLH
The data set is described as follows: Inhibition of Plasmodium falciparum recombinant SUB1 using SERA4st1F-6R12 substrate incubated for 55 mins by fluorescence spectrophotometry.

Data set [3] can be described thus: Inhibition of CYP3A (unknown origin) by 4VG metabolism assay. The data set is classed as ADME, Homo sapiens.
The next data set deals with Albumin (Homo sapiens, UniProt P02768). The data set is described as follows: Binding affinity to HSA. The data set is classed as ADME. The conditions noted are these: human serum albumin (HSA), read-out: PB (converted).
Chain of Albumin (P02768 whole entry): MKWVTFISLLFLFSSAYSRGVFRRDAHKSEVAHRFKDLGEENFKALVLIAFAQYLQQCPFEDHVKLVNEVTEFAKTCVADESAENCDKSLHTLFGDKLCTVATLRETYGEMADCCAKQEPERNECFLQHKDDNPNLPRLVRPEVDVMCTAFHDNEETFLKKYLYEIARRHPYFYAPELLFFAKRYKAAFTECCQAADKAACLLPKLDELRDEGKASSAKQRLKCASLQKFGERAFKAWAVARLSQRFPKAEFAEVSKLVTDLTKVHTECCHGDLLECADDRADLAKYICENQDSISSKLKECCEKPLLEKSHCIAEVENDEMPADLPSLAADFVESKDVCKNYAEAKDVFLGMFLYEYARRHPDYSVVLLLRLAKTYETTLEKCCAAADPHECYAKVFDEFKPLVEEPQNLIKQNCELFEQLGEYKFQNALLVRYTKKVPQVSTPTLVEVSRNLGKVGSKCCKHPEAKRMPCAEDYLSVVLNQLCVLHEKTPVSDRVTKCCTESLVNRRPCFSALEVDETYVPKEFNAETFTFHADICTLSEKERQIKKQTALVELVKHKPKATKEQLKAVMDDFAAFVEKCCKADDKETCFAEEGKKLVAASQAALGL
Data set [4] concerns Plasmodium falciparum. Kind of data set: Antimalarial activity against Plasmodium falciparum 3D7 infected in erythrocytes incubated for 48 hrs by [3H]hypoxanthine incorporation assay. It is filed as functional, organism-based.
A short description of data set [5]: Kinetic solubility of the compound by chemoluminescent nitrogen detection kinetic solubility assay. The data set is classed as physicochemical. The settings on record: read-out: Kinetic_solubility.
For data set [6], the system named is Plasmodium falciparum. Kind of data set: Antimalarial activity against Plasmodium falciparum assessed as parasite reduction ratio at 10 times antimalarial IC50 level over 48 hrs. It is filed as functional. An outline of the steps:
(§1)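 Parasite reduction ratio assay on P. falciparum with compound at 10× its Pf IC₅₀. Viable parasite decrease is followed over one life cycle (48 h), giving log₁₀ PRR and the time needed to kill 99.9% of parasites (PCT99.9%).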

Data set [7] in a line: Half life in mouse liver microsomes. The data set is classed as ADME.
Data set [8] has as its system Plasmodium falciparum. The data set is described as follows: Antimalarial activity against Plasmodium falciparum 3D7 infected in erythrocytes incubated for 72 hrs by [3H]hypoxanthine incorporation assay. The data set is classed as functional, organism-based.
For data set [9], the system named is Plasma. Kind of data set: Stability in CD1 mouse plasma at 10 mM after 0.5 to 2 hrs by UPLC-MS/MS method. The settings on record: 10000 µM. The data set is classed as ADME, cell-free.
The next data set deals with Plasmodium berghei. The data set is described as follows: Antimalarial activity against Plasmodium berghei infected in orally dosed mouse model of malaria infection. It is filed as functional. The conditions noted are these: po. Summed up: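 Mice infected with P. berghei; compound given orally (p.o.) as 2 doses of 50 mg kg⁻¹.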
A further data set deals with Dipeptidyl peptidase 4 (Homo sapiens, UniProt P27487). Kind of data set: Inhibition of DPP4 (unknown origin).
Chain of Dipeptidyl peptidase 4 (P27487 whole entry): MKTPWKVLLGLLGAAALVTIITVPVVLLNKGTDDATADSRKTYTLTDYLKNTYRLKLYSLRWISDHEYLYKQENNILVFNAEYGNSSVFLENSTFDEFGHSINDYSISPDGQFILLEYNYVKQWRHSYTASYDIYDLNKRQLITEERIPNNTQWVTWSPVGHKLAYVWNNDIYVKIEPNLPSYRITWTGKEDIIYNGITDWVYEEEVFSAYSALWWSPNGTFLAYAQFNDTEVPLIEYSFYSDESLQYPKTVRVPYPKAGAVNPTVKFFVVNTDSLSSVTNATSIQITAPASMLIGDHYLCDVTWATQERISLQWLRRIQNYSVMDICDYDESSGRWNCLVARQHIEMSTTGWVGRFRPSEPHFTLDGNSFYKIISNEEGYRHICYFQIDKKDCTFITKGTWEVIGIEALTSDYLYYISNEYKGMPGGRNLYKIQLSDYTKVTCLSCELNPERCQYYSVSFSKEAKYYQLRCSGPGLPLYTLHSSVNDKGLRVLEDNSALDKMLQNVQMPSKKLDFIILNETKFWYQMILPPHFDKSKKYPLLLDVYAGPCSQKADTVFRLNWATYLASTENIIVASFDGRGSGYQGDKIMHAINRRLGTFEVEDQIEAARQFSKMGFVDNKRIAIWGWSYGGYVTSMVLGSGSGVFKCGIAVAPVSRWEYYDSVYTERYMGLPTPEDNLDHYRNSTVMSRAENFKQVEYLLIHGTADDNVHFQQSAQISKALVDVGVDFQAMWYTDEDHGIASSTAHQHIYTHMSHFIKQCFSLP
Data set [10] is described as follows: Half life in human liver microsomes. The data set is classed as ADME.
Data set [11] can be described thus: Passive permeability by PAMPA method. The data set is classed as ADME. The settings on record: read-out: permeability. (In PAMPA a lipid-coated filter parts donor from acceptor wells.)
Data set [12] concerns Plasmodium falciparum. Kind of data set: Antimalarial activity against Plasmodium falciparum 3D7 infected in erythrocytes incubated for 24 hrs by [3H]hypoxanthine incorporation assay. It is filed as functional, organism-based.
The subject of another data set is HepG2. The data set is described as follows: Cytotoxicity against human HepG2 cells. The data set is classed as cell-based.
Data set [13] deals with Voltage-gated inwardly rectifying potassium channel KCNH2 (Homo sapiens, UniProt Q12809). The data set is described as follows: Inhibition of human ERG by QPatch assay. Background: Patch clamp records ionic current or voltage across a cell membrane.
Chain of Voltage-gated inwardly rectifying potassium channel KCNH2 (Q12809 whole entry): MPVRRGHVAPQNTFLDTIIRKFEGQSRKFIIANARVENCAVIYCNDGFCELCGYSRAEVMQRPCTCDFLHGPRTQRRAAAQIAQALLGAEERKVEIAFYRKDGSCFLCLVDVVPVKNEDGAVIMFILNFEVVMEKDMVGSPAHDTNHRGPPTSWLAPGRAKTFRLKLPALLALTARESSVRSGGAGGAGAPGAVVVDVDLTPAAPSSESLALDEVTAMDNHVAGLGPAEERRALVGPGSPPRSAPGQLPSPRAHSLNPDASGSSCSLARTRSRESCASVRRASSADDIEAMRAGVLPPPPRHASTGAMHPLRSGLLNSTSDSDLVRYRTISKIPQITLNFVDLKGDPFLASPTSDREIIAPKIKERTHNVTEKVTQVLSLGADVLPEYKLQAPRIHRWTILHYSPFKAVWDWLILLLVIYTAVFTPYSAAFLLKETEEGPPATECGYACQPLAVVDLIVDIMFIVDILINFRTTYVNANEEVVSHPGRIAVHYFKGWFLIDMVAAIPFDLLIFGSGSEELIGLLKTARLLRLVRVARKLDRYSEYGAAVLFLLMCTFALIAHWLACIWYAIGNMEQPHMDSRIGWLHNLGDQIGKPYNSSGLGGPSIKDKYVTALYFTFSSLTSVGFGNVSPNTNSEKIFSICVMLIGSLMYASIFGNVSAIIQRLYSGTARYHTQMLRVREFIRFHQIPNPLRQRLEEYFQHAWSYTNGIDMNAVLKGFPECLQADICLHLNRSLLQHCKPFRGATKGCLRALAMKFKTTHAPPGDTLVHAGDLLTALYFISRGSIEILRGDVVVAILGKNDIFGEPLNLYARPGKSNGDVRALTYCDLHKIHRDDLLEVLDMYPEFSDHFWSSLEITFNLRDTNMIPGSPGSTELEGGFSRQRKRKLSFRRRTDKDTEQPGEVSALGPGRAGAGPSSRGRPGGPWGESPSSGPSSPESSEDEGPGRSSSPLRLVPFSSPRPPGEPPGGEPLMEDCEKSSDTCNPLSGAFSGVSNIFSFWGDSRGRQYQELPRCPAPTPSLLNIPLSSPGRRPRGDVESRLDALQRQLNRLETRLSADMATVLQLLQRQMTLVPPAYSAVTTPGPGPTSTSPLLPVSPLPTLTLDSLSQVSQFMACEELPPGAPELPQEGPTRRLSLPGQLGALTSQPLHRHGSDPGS
Data set [14] deals with Blood. The data set is described as follows: Stability in CD1 mouse blood at 10 mM after 0.5 to 2 hrs by UPLC-MS/MS method. The data set is classed as ADME, tissue-based. The settings on record: 10000 µM.
A short description of data set [15]: Inhibition of CYP3A (unknown origin) by 4VR metabolism assay. The data set is classed as ADME, Homo sapiens.
In data set [16] the test system is Plasmodium falciparum. Kind of data set: Antimalarial activity against Plasmodium falciparum assessed as time duration for 99.9% parasite killing at 10 times antimalarial IC50 level over 48 hrs. It is filed as functional. An outline of the steps:
as §1

For data set [17], the system named is Plasmodium falciparum. The data set is described as follows: Antimalarial activity against Plasmodium falciparum infected in erythrocytes assessed as young trophozoites level at 10 times antimalarial IC50 level incubated for 24 and 48 hrs by Giemsa staining based microsocpy.
The test system of data set [18] is Plasmodium falciparum. The data set is described as follows: Antimalarial activity against Plasmodium falciparum infected in humanized SCID mouse model of malaria infection assessed as induction of phenotypic changes in parasite at 217 mg/kg, po measured 96 hrs post dose by microscopic and flow cytometry method. The data set is classed as functional, organism-based. Summed up:
(§2)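 P. falciparum-infected humanized mice, standard four-day test; compound given orally at several doses, vehicle (n = 4) and oral chloroquine 10 mg·kg⁻¹ (n = 2) as controls. Parasitemia followed per mouse. Peripheral blood sampled 96 h after starting treatment and analysed by microscopy and by flow cytometry gating infected human erythrocytes.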

In data set [19] the test system is Plasmodium falciparum. Kind of data set: Antimalarial activity against Plasmodium falciparum infected in humanized SCID mouse model of malaria infection assessed as induction of abnormal trophozoites with hemozoin granules and pyknotic cells in parasite at 217 mg/kg, po measured 96 hrs post dose by microscopic and flow cytometry method. It is filed as functional, organism-based. An outline of the steps:
as §2

For data set [20], the system named is Plasmodium falciparum. The data set is described as follows: Antimalarial activity against Plasmodium falciparum infected in humanized SCID mouse model of malaria infection assessed as induction of altered rings in parasite at 217 mg/kg, po measured 96 hrs post dose by microscopic and flow cytometry method. The data set is classed as functional, organism-based. An outline of the steps:
as §2

For data set [21], the system named is Blood. The data set is described as follows: Drug level in blood of Plasmodium falciparum infected humanized SCID mouse model of malaria infection at 217 mg/kg, po measured 96 hrs post dose. The settings on record: in vivo. It is filed as ADME, organism-based.
Data set [22] deals with Plasmodium falciparum. The data set is described as follows: Antimalarial activity against Plasmodium Plasmodium falciparum infected in orally dosed humanized SCID mouse model of malaria infection. The data set is classed as functional. The settings on record: po. Summed up: as §2

Structures are written as SMILES. ≈ marks a conversion by molar mass, not a printed value. Calls of active or inactive are those of the source.

Take `CC(C)N(C)C(=O)n1cnc(S(=O)(=O)C2CC3CCC2C3)n1` (centres undefined): the Stability entry in the data set on Plasma [1] is “Stable”; with Plasma [9], “Unstable”; with Blood [14], “Unstable”. The molecule further registered an Intrinsic clearance with Liver microsome of 1.6 mL/min/g. The IC50 – broadly, the concentration that inhibits the measured activity by half – is “Not Active” in [2]; more than 50 µM in data set [3]; 0.016 µM in the data set on Plasmodium falciparum [4]; 0.028 µM in the data set with Plasmodium falciparum [8]; 0.009 µM on Dipeptidyl peptidase 4; 0.049 µM in the data set on Plasmodium falciparum [12]. In addition, the values for the IC50 (in the data set with HepG2; in data set [15]) were more than 100 µM and 31.6 µM, respectively. The fraction unbound on Albumin was 0.42. For the same molecule, the solubility kinetic in data set [5] was not below 500 µM. For the same molecule, in the data set with Plasmodium falciparum [6], the “log(ratio)” value is on record as 3.1. In addition, the half-life (commonly the time needed for the level to fall by half in the phase considered) in data set [7] is 3.8 min; in data set [10], more than 30 min. Also, the ED50 – broadly, the dose at which the effect has come halfway, by size or by number of responders – with Plasmodium berghei is more than 50 mg/kg. The Papp in data set [11] is more than 30 ×10⁻⁶ cm/s. In addition, the “inhibition (INH)” value in data set [13] is “Not Active”. In the data set with Plasmodium falciparum [16], the Time came out at 48 h. Further, the outcome in the data set with Plasmodium falciparum [17] was Active.

On to `COc1ccc(CN(C)C(=O)n2cnc(S(=O)(=O)[C@@H]3C[C@H]4CC[C@@H]3C4)n2)cc1`, for which the outcome with Plasmodium falciparum [18], with Plasmodium falciparum [19], in the data set on Plasmodium falciparum [20] and in the data set with Plasmodium falciparum [17] was Active. Moreover, the values for the IC50 entry (in [2]; in the data set with Plasmodium falciparum [4]; in the data set with HepG2) were “Not Active”, 0.01 µM and more than 100 µM, respectively. In addition, the solubility kinetic in [5] worked out at 125 µM (≈ 50.6 µg/mL). Besides, the half-life in [7] amounted to 22.6 min. In the data set with Blood [21], the Drug uptake result is on record as “Not Active”. The same molecule yielded an ED50 with Plasmodium falciparum [22] of 100 mg/kg. This molecule yielded an ED90 in the data set with Plasmodium falciparum [22] of 150 mg/kg.

Source of the values: ChEMBL document CHEMBL3603753, “Carbamoyl Triazoles, Known Serine Protease Inhibitors, Are a Potent New Class of Antimalarials” (J Med Chem, 2015).
